# Screening results as filed in PubChem BioAssay.
# In the library only some 0.95% were active in any assay of this set; here they are far more common.
# miR122 inh: miR-122 inhibition in Huh7 cells. Huh7 miR-122 Renilla luciferase sensor, 48 h; neutral wells = 0, positive control = 100. activation (reporter increase), % at 12.5 µM. actives 0.3% (n = 340,000);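 active = mean replicate activation score at least 90 and every replicate individually at or above 90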;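 also: higher luciferase means less miR-122 activity so hits act as miR-122 inhibitors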
# CAL PDZ FP-1: human CAL PDZ-peptide interaction inhibition; Q9HD26; purified CAL PDZ, TMR-peptide fluorescence polarization, 1 h; inhibition, % at 20 µM; actives 0.02% (n = 330,000);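 active = highest replicate inhibition of at least 40%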;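 also: plate controls were DMSO neutral control wells for no effect and unlabeled competitor peptide control wells for full effect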
#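 System: purified tagged CAL PDZ domain construct (CerCALP). Schedule: 1 h incubation at room temperature before polarization reading. Medium: 25 mM sodium phosphate pH 7.4, 150 mM NaCl, TCEP, IgG, Thesit. Read-out: percent inhibition from loss of millipolarization. Measured by: FP readout, S and P plane fluorescence. Probe or stimulus: fluorescent TMR peptide probe.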
# CAL PDZ FP-2: CAL PDZ (human) peptide binding inhibition; inhibition, % at 24.9 µM; purified CAL PDZ, TMR-peptide fluorescence polarization, 1 h; actives 0.92% (n = 300,000); Q9HD26;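 active = mean inhibition of at least 30% with at least half of replicates also reaching 30%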;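 also: 0% = DMSO neutral control and 100% = excess unlabeled competitor peptide PRC23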
# PvdQ acylase: blocks Pseudomonas aeruginosa PvdQ acylase activity; purified PvdQ acylase, fluorescence plate reader; inhibition, % at 10 µM; actives 0.063% (n = 340,000); in the data active = inhibition above about 30%, passing the limit was not always enough;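 also: 0% = vehicle neutral wells and 100% = reference inhibitor wells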
# Numbers without * were called inactive; ? = inconclusive; · = no result shown; [ ] = another dose, or the depositor's remark.
SMILES,miR122 inh,CAL PDZ FP-1,CAL PDZ FP-2,PvdQ acylase
CCCCSc1cc(C)nc(N)n1,·,-3,39*,-14
CNC[C@@H]1Oc2ccc(NS(=O)(=O)c3ccc(Cl)cc3)cc2CC(=O)N([C@H](C)CO)C[C@@H]1C,4[16.7 µM],·,·,·
O=C(Cc1cccc2ccccc12)NC(=S)Nc1cccc(C(=O)O)c1,·,-1,-4,-6
Cc1ccc2nc(-c3ccc4c(c3)OCCO4)cn2c1,16,-3,-3,91*
CCNC(=S)N1CCn2c(nc3ccccc32)C1,-10,0,-2,-13
Cc1ccc2c(c1)c1ncnc(N3CCOCC3)c1n2C,0,-1,42*,-28
CCSc1ncc(Cl)c(C(=O)Nc2ccccc2F)n1,·,-1,0,-10
O=C(c1ccc2c(c1)OCO2)C1CCCN(Cc2cc(F)ccc2-n2cccn2)C1 (stereo not given),·,-1,57*,-13
CC(=O)NS(=O)(=O)c1ccc(NC(=S)NC(=O)C(C)C)cc1,-2,-1,·,-24
O=C(c1ccc(NS(=O)(=O)c2cccc(F)c2)cc1)N1CCCCC1,5,-2,36*,-19
Cc1cccc(CCNC(=O)CCc2nc(-c3ccccc3F)no2)c1,-1,0,-5,-8
COc1ccccc1-c1cc(C(=O)NC2CCN(C)CC2)c2ccc(Cl)c(C)c2n1,3,-1,3,-7
Cc1ccccc1NC(=O)Cn1nnc(C(=O)NCc2ccco2)c1N,36,-4,-3,-7
Cc1ccccc1OCC(=O)NCCc1nc2ccccc2[nH]1,1,0,-4,-9
COCCCNC(=O)CS(=O)(=O)Cc1nc(-c2cccc(OC)c2)oc1C,-8,0,-1,8
O=C(/C=C/c1ccccc1)NNC(=O)c1cccs1,·,-2,-2,-17
Cc1ccc([C@H]2C[C@H](n3cc(-c4ccc(F)cc4)nn3)[C@@H](O)CN2C(=O)c2cccs2)cc1,-5,·,·,·
COC(=O)c1ccc(-c2nc3ccccc3[nH]2)cc1,-3,-4,3,40*
C/C(CC(=O)Nc1cccnc1)=N\NC(=O)c1ccc([N+](=O)[O-])c(Cl)c1,·,-1,-5,9
CC(C)Cc1nnc(NC(=O)c2cc3c(s2)CCC3)s1,3,-1,45*,-25
CCN(CCO)Cc1csc2ccc(C(C)(C)C)cc12,·,-1,57*,-17
Oc1ccccc1C=NCCN=Cc1ccccc1O,-5,0,-4,-10
c1ccn2cc(-c3ccc4c(c3)OCCO4)nc2c1,·,-2,·,?
CCN(CC(=O)Nc1cccc(OC)c1)CC(=O)Nc1cccc2ccccc12,2,-3,-1,-25
COC(=O)c1ccccc1NC(=O)CSc1nncn1C,-1,0,55*,-1
SMILES,miR122 inh,CAL PDZ FP-1,CAL PDZ FP-2,PvdQ acylase
COc1cc2ccccc2cc1C(=O)N1CCN(C(C)=O)CC1,·,-1,-5,-2
CN(C)c1ccc(N=Nc2ccc(S(N)(=O)=O)cc2)cc1,-9,-1,44*,-7
N#C/C(=C(/O)c1ccc2c(c1)OCO2)c1nc2cc(C(F)(F)F)ccc2s1,1,-1,43*,-3
CN1C(=O)c2cc(NC(=O)NCc3ccccc3)ccc2OC[C@@H]2O[C@H](CC(=O)NCC3CCCCC3)CC[C@@H]21,173*[16.7 µM],·,·,·
NC(=O)NCC(=O)N1CCC(C(O)(c2ccccc2)c2ccccc2)CC1,23,-2,79*,-9
Cc1noc(C)c1COc1cccc(C(=O)OCCOc2ccc(F)cc2)c1,-5,·,-4,6
Nc1nonc1-n1nnc(C(=O)N/N=C/c2ccccn2)c1-c1ccccc1,-1,-2,4,5
Cc1cc(C)cc(NC(=O)C2CCN(S(C)(=O)=O)CC2)c1,-2,-1,-4,-17
CN(Cc1cccc(F)c1)C(=O)c1ccc2c(=O)n3c(nc2c1)CCC3,-3,0,65*,-16
C[C@]12c3[nH]c4cc(-c5ccco5)ccc4c3CCN1C(=O)[C@@H](CC(=O)NCCc1ccccn1)C[C@@H]2C(=O)N1CCCCC1,1,0,-2,8
